Consider 4 molecules from ChEMBL document CHEMBL1134793, “Investigation of the selectivity of oxymorphone- and naltrexone-derived ligands via site-directed mutagenesis of opioid receptors: exploring the "address" recognition locus” (J Med Chem, 2001).

Format in all cases: cell-based, HEK293
The target in assay [1] is Mu-type opioid receptor (Rattus norvegicus, UniProt P33535, K303E). The assay can be described thus: Displacement of [3H]- diprenorphine from mu-K303E-receptor expressed in HEK 293 cells. A general note: In a radioligand displacement assay an active substance lowers the binding of a labelled ligand.
Mu-type opioid receptor (Rattus norvegicus, UniProt P33535, K303E), sequence (P33535 whole entry K303E): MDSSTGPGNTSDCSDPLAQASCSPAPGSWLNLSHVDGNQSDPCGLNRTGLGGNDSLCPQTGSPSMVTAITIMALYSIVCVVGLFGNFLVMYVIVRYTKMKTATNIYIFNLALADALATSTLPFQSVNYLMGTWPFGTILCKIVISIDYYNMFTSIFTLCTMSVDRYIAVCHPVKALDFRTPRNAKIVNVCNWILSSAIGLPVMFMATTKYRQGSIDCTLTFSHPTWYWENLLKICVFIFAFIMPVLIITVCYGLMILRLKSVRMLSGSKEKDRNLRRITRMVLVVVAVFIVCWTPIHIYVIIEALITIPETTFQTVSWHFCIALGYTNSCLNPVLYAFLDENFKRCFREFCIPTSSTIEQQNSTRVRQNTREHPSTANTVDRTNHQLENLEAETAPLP
Assay [2] has as its target Mu-type opioid receptor (Rattus norvegicus, UniProt P33535, W318A). The assay can be described thus: Displacement of [3H]- diprenorphine from mu-W318A-receptor expressed in HEK 293 cells.
Assay [3] deals with Delta-type opioid receptor (Mus musculus, UniProt P32300). The assay can be described thus: Displacement of [3H]- diprenorphine from delta receptor expressed in HEK 293 cells. Summed up:
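HEK-293 cells transiently transfected with wild-type or mutant receptor cDNA by calcium phosphate were harvested 60-72 h later and suspended in 25 mM HEPES, pH 7.4. […] Nonspecific binding was defined with 1 μM NTI. Bound ligand was filtered on PEI-soaked GF/B and counted.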

Assay [4] addresses Delta-type opioid receptor (Mus musculus, UniProt P32300, W284E). Description: Displacement of [3H]- diprenorphine from delta-W284E-receptor expressed in HEK 293 cells. The method in brief: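 HEK-293 cells transiently transfected with wild-type or mutant receptor cDNA by calcium phosphate were harvested 60-72 h later and suspended in 25 mM HEPES, pH 7.4. Nonspecific binding was defined with 1 μM NTI. Bound ligand was filtered on PEI-soaked GF/B and counted.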

The target of assay [5] is Kappa-type opioid receptor (Rattus norvegicus, UniProt P34975, E297A). Description: Displacement of [3H]diprenorphine from k-E297A-receptor expressed in HEK 293 cells.
Kappa-type opioid receptor (Rattus norvegicus, UniProt P34975, E297A), sequence (P34975 whole entry E297A): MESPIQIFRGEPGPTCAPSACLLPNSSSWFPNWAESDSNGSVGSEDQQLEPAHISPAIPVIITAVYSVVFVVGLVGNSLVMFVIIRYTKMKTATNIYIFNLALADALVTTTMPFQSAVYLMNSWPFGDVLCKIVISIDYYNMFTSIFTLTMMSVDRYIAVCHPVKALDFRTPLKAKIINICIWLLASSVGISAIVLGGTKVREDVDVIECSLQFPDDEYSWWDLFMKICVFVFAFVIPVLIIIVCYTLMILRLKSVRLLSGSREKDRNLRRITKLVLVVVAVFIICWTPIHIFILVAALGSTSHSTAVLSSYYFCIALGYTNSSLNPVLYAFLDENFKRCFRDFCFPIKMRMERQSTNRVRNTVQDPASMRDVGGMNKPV
The target of assay [6] is Kappa-type opioid receptor (Rattus norvegicus, UniProt P34975, Y312A). The assay can be described thus: Displacement of [3H]diprenorphine from k-Y312A-receptor expressed in HEK 293 cells.
Kappa-type opioid receptor (Rattus norvegicus, UniProt P34975, Y312A), sequence (P34975 whole entry Y312A): as the sequence (P34975 whole entry E297A) above, with A297E, Y312A counted along it
The target of assay [7] is Kappa-type opioid receptor (Rattus norvegicus, UniProt P34975). Description: Displacement of [3H]diprenorphine from opioid receptor kappa 1 expressed in HEK 293 cells.
Kappa-type opioid receptor (Rattus norvegicus, UniProt P34975), sequence (P34975 whole entry): as the sequence (P34975 whole entry E297A) above, with A297E counted along it
The target in assay [8] is Mu-type opioid receptor (Rattus norvegicus, UniProt P33535). Description: Displacement of [3H]- diprenorphine from mu-receptor expressed in HEK 293 cells.
Mu-type opioid receptor (Rattus norvegicus, UniProt P33535), sequence (P33535 whole entry): as the sequence (P33535 whole entry K303E) above, with E303K counted along it

Delta-type opioid receptor (Mus musculus, UniProt P32300, W284E), sequence (P32300 whole entry W284E): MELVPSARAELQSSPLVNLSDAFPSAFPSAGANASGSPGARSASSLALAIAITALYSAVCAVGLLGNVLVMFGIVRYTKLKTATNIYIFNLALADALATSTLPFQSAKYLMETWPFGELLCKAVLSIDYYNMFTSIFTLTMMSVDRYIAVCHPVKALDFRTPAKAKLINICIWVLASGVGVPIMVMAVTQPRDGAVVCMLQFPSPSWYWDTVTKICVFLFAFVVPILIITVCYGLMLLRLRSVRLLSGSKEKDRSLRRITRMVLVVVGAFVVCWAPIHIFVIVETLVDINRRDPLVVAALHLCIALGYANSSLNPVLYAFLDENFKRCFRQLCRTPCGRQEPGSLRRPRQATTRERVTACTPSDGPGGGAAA
Delta-type opioid receptor (Mus musculus, UniProt P32300), sequence (P32300 whole entry): as the sequence (P32300 whole entry W284E) above, with E284W counted along it
Mu-type opioid receptor (Rattus norvegicus, UniProt P33535, W318A), sequence (P33535 whole entry W318A): as the sequence (P33535 whole entry K303E) above, with E303K, W318A counted along it

As a reminder, the Ki is a measure of affinity in units of concentration, obtained from inhibition or displacement. `N=C(N)Nc1ccc2[nH]c3c(c2c1)C[C@@]1(O)[C@H]2Cc4ccc(O)c5c4[C@@]1(CCN2CC1CC1)[C@H]3O5` [GUANIDINONALTRINDOLE]: the Ki was determined as 0.09 nM in assay [1]; 0.5 nM in assay [2]; 46.2 nM in assay [3]; 1.1 nM in assay [4]; 3.9 nM in assay [5]; 0.03 nM in assay [6].

On to `Oc1ccc2c3c1O[C@H]1c4[nH]c5ccccc5c4C[C@@]4(O)[C@@H](C2)N(CC2CC2)CC[C@]314` [NALTRINDOLE], for which the Ki in assay [3] is 0.19 nM; in assay [4], 1.82 nM; in assay [5], 42 nM; in assay [7], 25.5 nM; in assay [6], 1.23 nM.

On to `Oc1ccc2c3c1O[C@H]1c4[nH]c5c(c4C[C@@]4(O)[C@@H](C2)N(CC2CC2)CC[C@]314)C[C@@]1(O)[C@H]2Cc3ccc(O)c4c3[C@@]1(CCN2CC1CC1)[C@H]5O4` [NORBINALTORPHIMINE], for which the Ki in assay [7] turned out to be 0.07 nM; in assay [6], 1.39 nM.

`CN1CC[C@]23c4c5ccc(O)c4O[C@H]2C(=O)C2(Cc4ccccc4C2)C[C@@]3(O)[C@H]1C5` [SPIROINDANYLOXYMORPHONE]: the Ki in assay [1] turned out to be 154 nM; in assay [2], 3.9 nM; in assay [8], 88.4 nM; in assay [3] it was 4.1 nM; in assay [4], 46.6 nM; in assay [5] it was 292 nM. The Ki came out at 488 nM in assay [7] and 55 nM in assay [6].
